# Measurements published in ChEMBL document CHEMBL1137451, “Synthesis and evaluation of antifungal properties of a series of the novel 2-amino-5-oxo-4-phenyl-5,6,7,8-tetrahydroquinoline-3-carbonitrile and its analogues” (Bioorg Med Chem, 2007).
# Calls of active or inactive are those of the source. The calls are words filed in the database; no cut-off is given here.
# Assays:
# [1] = tested on: MCF7; assay: Antiproliferative activity against human MCF7 cells assessed as cell viability by MTT assay; format: functional, cell-based
# Summary of the method: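 MCF-7 cells in MEM with 10% FBS, 37 °C, 5% CO2, seeded 10,000/well, adhered 24 h. Treated 48 h at 0, 1, 10, 100, 1000 or 2000 µg/ml (DMSO stock diluted in medium), then 24 h recovery. MTT 4 h, 2-propanol solubilisation, A570 against 630 nm. DMSO carrier set as 100% growth; IC50 taken from the dose curve; triplicates.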
# [2] = tested on: Candida albicans; assay: Antifungal activity against Candida albicans 2 at 100 ug/disc after 24 hrs by disc diffusion method; format: functional; conditions: read-out: IZ
# Summary of the method: (§1)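 Yeast suspensions (C. albicans strains 1, 2) and mycelial suspensions (F. oxysporum strains 1, 2; Mucor sp.) spread on YPG (0.3% yeast extract, 0.5% peptone, 1% glucose) or PDA agar. Compound applied on filter-paper discs at the stated amount; 28 °C, 24 h. Read-out is inhibition zone diameter. Controls: 50% v/v DMSO vehicle, cycloheximide, amphotericin B.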
# [3] = tested on: Fusarium oxysporum; assay: Antifungal activity against Fusarium oxysporum 1 at 60 ug/disc after 24 hrs by disc diffusion method; format: functional; conditions: read-out: IZ; summary of the method: as §1
# [4] = tested on: Candida albicans; assay: Antifungal activity against Candida albicans 1 at 40 ug/disc after 24 hrs by disc diffusion method; format: functional; conditions: for zone of inhibition at 40 µg/disc: read-out: IZ; summary of the method: as §1
# [5] = tested on: Fusarium oxysporum; assay: Antifungal activity against Fusarium oxysporum 1 after 24 hrs by disc diffusion method; format: functional
# Summary of the method: (§2)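 Disc diffusion on Candida albicans strains 1 and 2 (yeast suspension), Fusarium oxysporum strains 1 and 2 and Mucor sp. (mycelial suspension), spread on YPG or PDA agar. Compound at graded amounts per filter-paper disc, 28 °C for 24 h. MIC taken as the lowest amount giving a 2 mm inhibition zone. Controls: 50% v/v DMSO vehicle, cycloheximide, amphotericin B.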
# [6] = tested on: Candida albicans; assay: Antifungal activity against Candida albicans 2 at 60 ug/disc after 24 hrs by disc diffusion method; format: functional; conditions: read-out: IZ; summary of the method: as §1
# [7] = tested on: Candida albicans; assay: Antifungal activity against Candida albicans 1 at 100 ug/disc after 24 hrs by disc diffusion method; format: functional; conditions: read-out: IZ; summary of the method: as §1
# [8] = tested on: Candida albicans; assay: Antifungal activity against Candida albicans 2 at 40 ug/disc after 24 hrs by disc diffusion method; format: functional; conditions: for zone of inhibition at 40 µg/disc: read-out: IZ; summary of the method: as §1
# [9] = tested on: Fusarium oxysporum; assay: Antifungal activity against Fusarium oxysporum 2 at 40 ug/disc after 24 hrs by disc diffusion method; format: functional; conditions: read-out: IZ; summary of the method: as §1
# [10] = tested on: Mucor; assay: Antifungal activity against Mucor at 40 ug/disc after 24 hrs by disc diffusion method; format: functional; conditions: for zone of inhibition at 40 µg/disc: read-out: IZ; summary of the method: as §1
# [11] = tested on: Candida albicans; assay: Antifungal activity against Candida albicans 2 after 24 hrs by disc diffusion method; format: functional; summary of the method: as §2
# [12] = tested on: Mucor; assay: Antifungal activity against Mucor at 100 ug/disc after 24 hrs by disc diffusion method; format: functional; conditions: read-out: IZ; summary of the method: as §1
# [13] = tested on: Fusarium oxysporum; assay: Antifungal activity against Fusarium oxysporum 1 at 40 ug/disc after 24 hrs by disc diffusion method; format: functional; conditions: read-out: IZ; summary of the method: as §1
# [14] = tested on: Fusarium oxysporum; assay: Antifungal activity against Fusarium oxysporum 1 at 100 ug/disc after 24 hrs by disc diffusion method; format: functional; conditions: read-out: IZ; summary of the method: as §1
# [15] = tested on: Candida albicans; assay: Antifungal activity against Candida albicans 1 after 24 hrs by disc diffusion method; format: functional; summary of the method: as §2
# [16] = tested on: MCF7; assay: Antiproliferative activity against human MCF7 cells at 1 mg/mL assessed as cell viability by MTT assay; format: functional, cell-based
# Summary of the method: (§3)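 Hep3B or MCF-7 cells in MEM with 10% heat-inactivated FBS at 37 °C, 5% CO2, seeded 10,000/well and left to adhere 24 h. Exposed 48 h to compound diluted from 4 mg/ml DMSO stock, then 24 h in fresh medium. MTT (1 mg/ml, 4 h), formazan dissolved in 2-propanol, read at 570 nm (630 nm reference). DMSO-only wells set as 100% growth; triplicates.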
# [17] = tested on: Candida albicans; assay: Antifungal activity against Candida albicans 1 at 60 ug/disc after 24 hrs by disc diffusion method; format: functional; conditions: read-out: IZ; summary of the method: as §1
# [18] = tested on: Fusarium oxysporum; assay: Antifungal activity against Fusarium oxysporum 2 at 100 ug/disc after 24 hrs by disc diffusion method; format: functional; conditions: read-out: IZ; summary of the method: as §1
# [19] = tested on: Mucor; assay: Antifungal activity against Mucor at after 24 hrs by disc diffusion method; format: functional; summary of the method: as §2
# [20] = tested on: Hep 3B2; assay: Antiproliferative activity against human Hep3B cells upto 400 ug/mL assessed as cell viability by MTT assay; format: functional, cell-based; summary of the method: as §3
# [21] = tested on: Fusarium oxysporum; assay: Antifungal activity against Fusarium oxysporum 2 at 60 ug/disc after 24 hrs by disc diffusion method; format: functional; conditions: read-out: IZ; summary of the method: as §1
# [22] = tested on: Fusarium oxysporum; assay: Antifungal activity against Fusarium oxysporum 2 after 24 hrs by disc diffusion method; format: functional; summary of the method: as §2
# [23] = tested on: Mucor; assay: Antifungal activity against Mucor at 60 ug/disc after 24 hrs by disc diffusion method; format: functional; conditions: read-out: IZ; summary of the method: as §1
# [24] = tested on: Hep 3B2; assay: Antiproliferative activity against human Hep3B cells at 1 mg/mL assessed as cell viability by MTT assay; format: functional, cell-based; summary of the method: as §3
# [25] = tested on: Benjaminiella poitrasii; assay: Inhibition of yeast hypha transition at 4 ug/mL after 4 hrs
# [26] = tested on: Benjaminiella poitrasii; assay: Inhibition of Benjaminiella poitrasii chitin synthase at 4 ug/mL
# Summary of the method: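 Chitin synthase from Benjaminiella poitrasii measured with and without compound at 4 µg/ml, using a non-radioactive chitin synthase assay. Nikkomycin Z used as reference.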
# [27] = tested on: Benjaminiella poitrasii; assay: Inhibition of yeast hypha transition at 20 ug/mL after 4 hrs
compound,measurement,setting,value
C[C@@H]1[C@H](O)[C@@H](C)/C=C/C=C/C=C/C=C/C=C/C=C/C=C/[C@H](O[C@@H]2O[C@H](C)[C@@H](O)[C@H](N)[C@@H]2O)C[C@@H]2O[C@](O)(C[C@@H](O)C[C@@H](O)[C@H](O)CC[C@@H](O)C[C@@H](O)CC(=O)O[C@H]1C)C[C@H](O)[C@H]2C(=O)O [AMPHOTERICIN B],IC50,[1],60 µg/mL
same,zone of inhibition at 100 µg/disc,[2],12 mm
same,zone of inhibition at 60 µg/disc,[3],6 mm
same,zone of inhibition at 40 µg/disc,[4],4 mm
same,MIC,[5],40 µg/disc
same,zone of inhibition at 60 µg/disc,[6],7 mm
same,zone of inhibition at 100 µg/disc,[7],12 mm
same,zone of inhibition at 40 µg/disc,[8],4 mm
same,zone of inhibition at 40 µg/disc,[9],3 mm
same,zone of inhibition at 40 µg/disc,[10],5 mm
same,MIC,[11],40 µg/disc
same,zone of inhibition at 100 µg/disc,[12],10 mm
same,zone of inhibition at 40 µg/disc,[13],2 mm
same,zone of inhibition at 100 µg/disc,[14],9 mm
same,MIC,[15],40 µg/disc
same,Activity,[16],Toxic
same,zone of inhibition at 60 µg/disc,[17],7 mm
same,zone of inhibition at 100 µg/disc,[18],9 mm
same,MIC,[19],40 µg/disc
same,Activity,[20],Non-toxic
same,zone of inhibition at 60 µg/disc,[21],6 mm
same,MIC,[22],40 µg/disc
same,zone of inhibition at 60 µg/disc,[23],7 mm
same,Activity,[24],Toxic
C[C@@H]([C@H](N)C(=O)N[C@H](C(=O)O)[C@H]1O[C@@H](n2ccc(=O)[nH]c2=O)[C@H](O)[C@@H]1O)[C@H](O)c1ccc(O)cn1 [NIKKOMYCIN],inhibition at 4 µg/mL,[25],> 90%
same,inhibition,[26],> 90%
CC(=O)Nc1nc2c(c(-c3cccc(N4C(=O)C=CC4=O)c3)c1C#N)C(=O)CCC2,IC50,[1],50 µg/mL
same,zone of inhibition at 100 µg/disc,[2],7 mm
same,zone of inhibition at 60 µg/disc,[3],2 mm
same,zone of inhibition at 40 µg/disc,[4],2 mm
same,MIC,[5],40 µg/disc
same,zone of inhibition at 60 µg/disc,[6],2 mm
same,zone of inhibition at 100 µg/disc,[7],7 mm
same,zone of inhibition at 40 µg/disc,[8],2 mm
same,zone of inhibition at 40 µg/disc,[9],2 mm
same,zone of inhibition at 40 µg/disc,[10],8 mm
same,MIC,[11],40 µg/disc
same,zone of inhibition at 100 µg/disc,[12],11 mm
same,zone of inhibition at 40 µg/disc,[13],2 mm
same,inhibition,[26],91%
same,zone of inhibition at 100 µg/disc,[14],6 mm
same,MIC,[15],40 µg/disc
same,Activity,[16],Toxic
same,zone of inhibition at 60 µg/disc,[17],2 mm
same,zone of inhibition at 100 µg/disc,[18],6 mm
same,MIC,[19],40 µg/disc
same,Activity,[20],Non-toxic
same,zone of inhibition at 60 µg/disc,[21],2 mm
same,inhibition at 20 µg/mL,[27],95%
same,MIC,[22],40 µg/disc
same,zone of inhibition at 60 µg/disc,[23],9 mm
same,Activity,[24],Toxic
N#Cc1c(N)nc2c(c1-c1cccc(N)c1)C(=O)CCC2,zone of inhibition at 100 µg/disc,[2],6 mm
same,zone of inhibition at 60 µg/disc,[3],3 mm
same,Activity,[4],inactive
same,MIC,[5],40 µg/disc
same,zone of inhibition at 60 µg/disc,[6],3 mm
same,zone of inhibition at 100 µg/disc,[7],6 mm
same,Activity,[8],inactive
same,zone of inhibition at 40 µg/disc,[9],2 mm
same,zone of inhibition at 40 µg/disc,[10],5 mm
same,MIC,[11],60 µg/disc
same,zone of inhibition at 100 µg/disc,[12],10 mm
same,zone of inhibition at 40 µg/disc,[13],2 mm
same,inhibition,[26],76%
same,zone of inhibition at 100 µg/disc,[14],5 mm
same,MIC,[15],60 µg/disc
same,zone of inhibition at 60 µg/disc,[17],3 mm
same,zone of inhibition at 100 µg/disc,[18],5 mm
same,MIC,[19],40 µg/disc
same,zone of inhibition at 60 µg/disc,[21],3 mm
same,inhibition at 20 µg/mL,[27],95%
same,MIC,[22],40 µg/disc
same,zone of inhibition at 60 µg/disc,[23],7 mm
N#Cc1c(N)nc2c(c1-c1cccc([N+](=O)[O-])c1)C(=O)CCC2,IC50,[1],293 µg/mL
same,zone of inhibition at 100 µg/disc,[2],7 mm
same,zone of inhibition at 60 µg/disc,[3],4 mm
same,zone of inhibition at 40 µg/disc,[4],3 mm
same,MIC,[5],20 µg/disc
same,zone of inhibition at 60 µg/disc,[6],4 mm
same,zone of inhibition at 100 µg/disc,[7],7 mm
same,zone of inhibition at 40 µg/disc,[8],3 mm
same,zone of inhibition at 40 µg/disc,[9],3 mm
same,Activity,[10],inactive
same,MIC,[11],40 µg/disc
same,zone of inhibition at 100 µg/disc,[12],15 mm
same,zone of inhibition at 40 µg/disc,[13],3 mm
same,inhibition,[26],81%
same,zone of inhibition at 100 µg/disc,[14],7 mm
same,MIC,[15],40 µg/disc
same,Activity,[16],Toxic
same,zone of inhibition at 60 µg/disc,[17],4 mm
same,zone of inhibition at 100 µg/disc,[18],7 mm
same,MIC,[19],60 µg/disc
same,Activity,[20],Non-toxic
same,zone of inhibition at 60 µg/disc,[21],4 mm
same,inhibition at 20 µg/mL,[27],85%
same,MIC,[22],20 µg/disc
same,zone of inhibition at 60 µg/disc,[23],9 mm
same,Activity,[24],Toxic
Cc1ccc(-c2c(C#N)c(N)nc3c2C(=O)CCC3)cc1,zone of inhibition at 100 µg/disc,[2],7 mm
same,zone of inhibition at 60 µg/disc,[3],3 mm
same,zone of inhibition at 40 µg/disc,[4],3 mm
same,MIC,[5],40 µg/disc
same,zone of inhibition at 60 µg/disc,[6],4 mm
same,zone of inhibition at 100 µg/disc,[7],7 mm
same,zone of inhibition at 40 µg/disc,[8],3 mm
same,zone of inhibition at 40 µg/disc,[9],2 mm
same,Activity,[10],inactive
same,MIC,[11],40 µg/disc
same,zone of inhibition at 100 µg/disc,[12],14 mm
same,zone of inhibition at 40 µg/disc,[13],2 mm
same,inhibition,[26],91%
same,zone of inhibition at 100 µg/disc,[14],7 mm
same,MIC,[15],40 µg/disc
same,zone of inhibition at 60 µg/disc,[17],4 mm
same,zone of inhibition at 100 µg/disc,[18],7 mm
same,MIC,[19],60 µg/disc
same,zone of inhibition at 60 µg/disc,[21],3 mm
same,inhibition at 20 µg/mL,[27],90%
same,MIC,[22],40 µg/disc
same,zone of inhibition at 60 µg/disc,[23],10 mm
